Compound activity: PubChem, several laboratories
Hits are enriched below; roughly 8.9% of the tested compounds scored in any of these assays.
L major viab: reduces viability of Leishmania major promastigotes; resazurin fluorescence viability; AID 1063; inhibition, % at 10 µM; 200,000 tested, 9% active; in the data active means inhibition above about 50%;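 further: promastigotes grown with compound for 44 hours at 28 °C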
Dynein transport: dynein cargo transport inhibition; AID 1381; 220,000 tested, 0.47% active; z-score, hits read low; 3617.4 mouse cells, GR-EGFP nuclear translocation imaging; test concentration mostly 20 µM; stimulated with dexamethasone, 1 µM; active compounds read low;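 active means plate z-score of nuclear minus cytoplasmic receptor signal below a set negative limit, without overly bright fluorescence or cell loss, cut at about -3.5 in these data, passing the limit was not always enough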;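 further: z-score of nuclear minus cytoplasmic ring GR-EGFP intensity difference per well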
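medium = tetracycline-free induction medium containing charcoal-stripped FBS | also added = 1.0 µM final dexamethasone stimulus | schedule = 48 h induction, 1 h compound, 30 min dex at 37 °C | technique = fixed, Hoechst-stained cells imaged at 10x for EGFP | measure = GR-EGFP nuclear translocation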
MT stabilize HCS: microtubule stabilization, imaging screen | HeLa tubulin immunostaining HCS, 24 h; share of cells brighter than vehicle mean+2SD | % tubulin-high responders, % at 10 µM | 200,000 tested, 0.83% active;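 active means plate Z-score above 3 for both tubulin-high and condensed-nucleus cell shares, with cell loss under 80%, at 10 µM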;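 further: anti alpha tubulin signal scored within the nucleus-defined area of each cell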
b-catenin transl: alters nuclear translocation of beta-catenin in HeLa cells; immunofluorescence imaging; nuclear translocation activity, % at 5 µM; 190,000 tested, 0.3% active; AID 1665;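 active means nuclear translocation activity above 50% at 5 µM, with a well cell count of 50 or more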;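 further: per-cell ratio of nuclear to cytoplasmic median beta-catenin stain intensity; plate controls were DMSO negative control for no effect and GSK-3 inhibitor IX positive control for full effect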
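assay system = human HeLa cells, endogenous beta-catenin | times = compound treatment 24 h, 37°C, 5% CO2 | detection = Anti-beta-catenin immunofluorescence on PFA-fixed, Triton-permeabilized cells, DAPI nuclei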
HSV augment: HSV replication enhancement; HSV replication augmentation in cells, fold increase; maximum fold increase; 220,000 tested, 0.005% active; in the data active means maximum fold increase above about 1.5; tested in PC3 cells
An asterisk follows results filed as active; i = inactive; · = no result shown.

SMILES | L major viab | Dynein transport | MT stabilize HCS | b-catenin transl | HSV augment
CCOC(=O)c1cnc2ccc(OCC)cc2c1NCc1cccnc1 | 65.3* | 0.911 | 2.7 | 0.6 | i
CNCCCOc1ccc(Cl)cc1C(C)(C)C | 99.3* | 3.16 | 3.7 | 1.0 | i
CCCCc1c(O)n2c(nc3ccccc32)[nH]c1=O | -11.6 | -0.317 | 1.8 | · | i
COc1cc(C(=O)Nc2ccc3c(c2)OCCO3)c(-n2cnnn2)cc1OC | -4.1 | 0.614 | 3.3 | 1.2 | i
COCCN1CCN(c2cc(-c3ccccc3)nc3cc(-c4cccc(F)c4)nn23)CC1 | 87.4* | -1.1 | 2.4 | -0.1 | i
O=C(COn1nnc2ccc(Cl)cc21)NC12CC3CC(CC(C3)C1)C2 | 5.4 | 1.33 | 2.5 | · | i
CC(/C=C/c1cccc([N+](=O)[O-])c1)=N/NC(=O)c1cccnc1 | 95.8* | -0.699 | 3.3 | -1.8 | i
CC(C)NC(=O)CCCOc1ccc(Cl)cc1Cl | -1.3 | 0.245 | 1.4 | · | i
CC(C)Cn1c(SCC(=O)N2CCc3ccccc3C2)nc2cc(Cl)ccc2c1=O | 90.5* | -0.951 | 3.6 | -1.5 | i
Cc1c(NS(=O)(=O)c2ccc(N3CCCCC3)c([N+](=O)[O-])c2)c(=O)n(-c2ccccc2)n1C | -3.8 | 1.76 | 1.9 | 0.6 | i
Cc1ccccc1C(=O)Nc1sc(C)c(C)c1C(=O)c1ccccc1 | 5.3 | 0.239 | 3.1 | -1.3 | i
Cc1ccc(-c2cc(C(=O)N3N=C(C(F)F)CC3(O)C(F)F)c3ccccc3n2)cc1C (stereo not given) | 60.6* | -0.108 | 4.8 | -3.1 | i
O=C(NC1CCCCCCC1)NC1CCCCC1 | -0.5 | -0.246 | 2.2 | -1.7 | i
CCOC(=O)Cc1csc(NC(=O)CSc2nnc(Cc3csc(N)n3)n2C)n1 | -3.5 | -0.379 | 1.8 | · | i
CC(C)NS(=O)(=O)c1ccc(NC(=S)NC(=O)c2cccc([N+](=O)[O-])c2)cc1 | 44.2 | -0.59 | 3.2 | 1.8 | i
O=C1CC(/C=C/c2ccc(Cl)cc2)=Nc2ccccc2N1 | 80.9* | -2.09 | 26.9 | 3.1 | i
CC[C@H](C)[C@H](NC(=O)c1ccc(Cl)cc1)C(=O)OCC(=O)c1ccc2c(c1)NC(=O)CO2 | 100.0* | -0.624 | 0.9 | · | i
COc1ccc(OCC(O)Cn2ccnc2C)cc1 (stereo not given) | 67.0* | 0.0864 | 3.2 | -3.0 | i
Cc1cccc(N2CCN(C(=O)c3ccc(CS(=O)(=O)c4ccccc4C)o3)CC2C)c1 (stereo not given) | 58.9* | -0.433 | 18.6* | 109.1* | i
Nc1ccccc1NC1CCCCC1 | 53.7* | -0.677 | 3.8 | -0.3 | i
CCOC(=O)C1CCN(C(=O)c2ccccc2NS(=O)(=O)c2cc(C)ccc2C)CC1 | 1.3 | -0.547 | 7.7 | -0.3 | i
CCOc1cc(N2CCOCC2)c(OCC)cc1NC(=O)COC(=O)c1cc2ccccc2cc1O | 62.1* | -0.448 | 2.0 | · | i
OCCNc1nc(Nc2ccccc2)nc(Nc2ccccc2)n1 | 27.9 | 1.27 | 9.8 | -3.4 | i
COc1ccccc1-c1c(C#N)c(N)nc2c1CCc1ccccc1-2 | 86.8* | 0.288 | 25.7 | · | i
CCOCCN1CCN(c2c(CC)c(C)nc3cc(-c4cc(OC)cc(OC)c4)nn23)CC1 | 72.2* | -0.0722 | 1.5 | 1.4 | i
SMILES | L major viab | Dynein transport | MT stabilize HCS | b-catenin transl | HSV augment
CCc1nnc(NC(=O)CSc2nnc(-c3ccccc3O)n2-c2ccc(C)cc2)s1 | -2.7 | -0.368 | 38.4* | -1.3 | i
CC(=O)c1ccc(Nc2cc(C)nc3ccccc23)cc1 | 40.5 | 0.676 | 27.4* | 42.9 | i
CCOC(=O)C1=NN(c2ccccc2)C(c2ccccc2)CC1=O (stereo not given) | 48.5 | -0.106 | 5.1 | 3.4 | i
COc1ccc(Oc2ccccc2/C=N/O)cc1 | -1.3 | -0.0331 | 2.4 | -1.9 | i
O=C(CC(C(=O)N1CCc2ccccc21)n1ccnc1)NCC1CCCO1 (stereo not given) | 10.8 | -0.0763 | 5.4 | 0.3 | i
CCOC(=O)N1CCC(=NNc2ncc(C(F)(F)F)cc2Cl)CC1 | -12.6 | -0.962 | 2.9 | -0.2 | i
CCOc1ccc2nc(NC(=O)C(NS(=O)(=O)c3cccs3)C(C)C)sc2c1 (stereo not given) | 33.0 | -0.0673 | 1.7 | 0.3 | i
Cc1ccnc(SCCn2c(N3CC(C)CC(C)C3)nc3c2c(=O)n(C)c(=O)n3C)n1 (stereo not given) | 58.2* | -0.598 | 1.8 | 2.9 | i
